This is an account of results in the array DNA melting data of Ke et al. (doi:10.1101/2024.01.08.574731).

Data set [1] can be described thus: folding enthalpy; higher = less favourable; fluorescence melt of hairpins on a sequencing array, two-state fit. Particulars: sodium 0.088 M. Put shortly:
(§1)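 Bootstrapped two-state fits yielded melting temperature and folding enthalpy for library hairpins. Cy3 fluorescence, with annealed Cy3 and quencher oligos, was imaged on a sequenced MiSeq flow cell in 50 mM Na-HEPES pH 8.0, 25 mM NaCl in 2.5 °C steps up to 60 °C, and normalised to pre-quench Cy3 and to control constructs. Four replicates were combined by inverse variance, and fitted temperatures were raised by 9.35 °C to match UV melts.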

Data set [2] can be described thus: melting temperature; fluorescence melt of hairpins on a sequencing array, two-state fit, raised by 9.35 °C to match UV melts. As to conditions: sodium 0.088 M. The method in brief: as §1

Consider GCAGCGCGAAAGCACAGC ((.(.((....)).).)), for which, in data set [1], the folding enthalpy was -19.9 kcal/mol. The Tm in data set [2] turned out to be 43.8 °C.
The corresponding values for GCCCCCGGAAACGGAGGC (((.(((....))).))) are -35 kcal/mol and 54.9 °C.
With GTCCATCGAAAGATTGAC (((.(((....))).))), the folding enthalpy in data set [1] is -34.1 kcal/mol. The Tm in data set [2] worked out at 39.7 °C.
For GCTGATGGAAACATCAAC (.(((((....))))).), the folding enthalpy in data set [1] was -21 kcal/mol. The Tm in data set [2] is 36 °C.
Turning to GATCTAAGACTAGATC ((((((....)))))), the folding enthalpy in data set [1] was -19.9 kcal/mol. The Tm in data set [2] is 34.3 °C.
The corresponding values for GAGCCTGGAAACAGGTTC ((.((((....)))).)) are -27.2 kcal/mol and 49.5 °C.
In the case of GAACAAGGAAACTTGCTC ((.((((....)))).)), in data set [1], the folding enthalpy is -19.4 kcal/mol. Moreover, the Tm in data set [2] came to 29.4 °C.
The corresponding values for GGCAACCGAAAGGTGGCC (((.(((....))).))) are -35 kcal/mol and 67.7 °C.
The corresponding values for GCGCGGCGAAAGCTGGGC ((.(.((....)).).)) are -32.4 kcal/mol and 67.2 °C.
GATCAGTGCACTGATC ((((((....)))))): the folding enthalpy in data set [1] was -58.7 kcal/mol. Besides, the Tm in data set [2] stood at 56.3 °C.
The corresponding values for GGAAACGAAAGTTTTTCC ((((((....)))..))) are -10.8 kcal/mol and 30.6 °C.
Regarding GGACACGAAAGTGTGTCC ((((((....)))..))), the folding enthalpy in data set [1] is -30.6 kcal/mol. Moreover, the Tm in data set [2] is 55.5 °C.
The corresponding values for GGGTTTGGAAACAGATCC ((.(.((....)).).)) are -13 kcal/mol and 29.9 °C.
As for GATCCACGGTGGATC ((((((...)))))), in data set [1], the folding enthalpy is -43.6 kcal/mol. Besides, the Tm in data set [2] amounted to 50.6 °C.
On to GATCTAACAATAGATC ((((((....)))))), for which the folding enthalpy in data set [1] was -17.6 kcal/mol. In data set [2], the Tm is 33.9 °C.
As to GATAGGCGAAAGCCATC (((.(((....)))))), in data set [1], the folding enthalpy was -12.6 kcal/mol. Moreover, the Tm in data set [2] stood at 40.3 °C.
On to GATCCCCCAAGGGATC ((((((....)))))), for which the folding enthalpy in data set [1] is -38.6 kcal/mol. The Tm in data set [2] was found to be 61.2 °C.
For GTATGTGGAAACATATAC ((((.((....)).)))), the folding enthalpy in data set [1] is -23.1 kcal/mol. Besides, the Tm in data set [2] came to 37.2 °C.
The corresponding values for GTGCATGGAAACATGCAC (((((((....))))))) are -33.8 kcal/mol and 68.6 °C.
As for CGCAGCCGGAAACGGGCG (((..(((....)))))), in data set [1], the folding enthalpy is -20 kcal/mol. In data set [2], the Tm was 47.9 °C.
For GCTCCGCGAAAGCGTAGC (((.(((....))).))), in data set [1], the folding enthalpy is -32.6 kcal/mol. Also, the Tm in data set [2] worked out at 51.8 °C.
With GTCAGCGAAAGCTGGAC ((((((....))).))), the folding enthalpy in data set [1] was -14.4 kcal/mol. Also, the Tm in data set [2] came out at 53.1 °C.
The corresponding values for GCCGTCGAAAGACCGGGC ((((((....)))..))) are -22.1 kcal/mol and 50.3 °C.
For the sequence GCGTCCGAAAGGACTCGC ((((((....)))..))), the folding enthalpy in data set [1] was -12.3 kcal/mol. The Tm in data set [2] was determined as 51 °C.
On to GTGAGGCGAAAGCCACAC (((.(((....))).))), for which the folding enthalpy in data set [1] was -26.5 kcal/mol. The Tm in data set [2] worked out at 59.6 °C.
The corresponding values for GCTATCTCGAAAGAGAGC (((..(((....)))))) are -16.7 kcal/mol and 37.2 °C.
For GATCCTACGGAGGATC ((((((....)))))), the folding enthalpy in data set [1] is -35 kcal/mol. The Tm in data set [2] is 50.9 °C.
With GCCTCGCGAAAGCGAAGC ((.((((....)))).)), in data set [1], the folding enthalpy was -18.7 kcal/mol. For the same sequence, the Tm in data set [2] was found to be 56.5 °C.
For GGTCTCGAAAGAGCACC ((((((....))).))), the folding enthalpy in data set [1] was -22.8 kcal/mol. Besides, the Tm in data set [2] was 46.5 °C.
For GGGCTGGGAAACCGGCCC ((((.((....)).)))), the folding enthalpy in data set [1] was -29.2 kcal/mol. In data set [2], the Tm came out at 67.2 °C.
On to GATCTCCAGGAGATC ((((((...)))))), for which the folding enthalpy in data set [1] was -37.3 kcal/mol. Further, the Tm in data set [2] was 52.3 °C.
For GTGATCCCGAAAGGGCAC (((..(((....)))))), in data set [1], the folding enthalpy was -14.4 kcal/mol. Moreover, the Tm in data set [2] came out at 39.9 °C.
Turning to GCCAGGGGAAACCCTGAC (.(((((....))))).), the folding enthalpy in data set [1] is -15.4 kcal/mol. In addition, the Tm in data set [2] worked out at 47.6 °C.
The corresponding values for GTGGGTGAAAACCCAC ((((((....)))))) are -28.1 kcal/mol and 67.3 °C.
For the sequence GATCCGGCTTCGGATC ((((((....)))))), the folding enthalpy in data set [1] was -39.8 kcal/mol. Moreover, the Tm in data set [2] is 59.5 °C.
GACCCCGAAAGGGCGGTC ((((((....)))..))): the folding enthalpy in data set [1] was -17.2 kcal/mol. Further, the Tm in data set [2] is 45.9 °C.
As to GGGTGTACGAAAGTACCC (((..(((....)))))), in data set [1], the folding enthalpy was -23.1 kcal/mol. Further, the Tm in data set [2] came out at 53.3 °C.
As to GCCGCAGGAAACTGTGGC (((.(((....))).))), in data set [1], the folding enthalpy was -39.4 kcal/mol. The Tm in data set [2] is 60.3 °C.
The corresponding values for GGCAGTGGAAACATTGCC ((((.((....)).)))) are -41.3 kcal/mol and 52.2 °C.
For the sequence GATCGACCTGTCGATC ((((((....)))))), the folding enthalpy in data set [1] was -40.3 kcal/mol. Besides, the Tm in data set [2] was 65 °C.
Consider GGAAAGCGAAAGCTTCC (((.(((....)))))), for which the folding enthalpy in data set [1] is -18.1 kcal/mol. Further, the Tm in data set [2] is 53.7 °C.
Turning to GATCCCGATTGGGATC ((((((....)))))), the folding enthalpy in data set [1] was -36 kcal/mol. Moreover, the Tm in data set [2] is 59.1 °C.
Regarding GCAGGGCGAAAGCGCGGC ((.(.((....)).).)), the folding enthalpy in data set [1] was -29.2 kcal/mol. Moreover, the Tm in data set [2] stood at 62.9 °C.
Turning to GATCAACCTATTGATC ((((((....)))))), in data set [1], the folding enthalpy was -29 kcal/mol. Besides, the Tm in data set [2] was determined as 41.5 °C.
For the sequence GCATAACGAAAGTTTGC (((.(((....)))))), the folding enthalpy in data set [1] is -25.8 kcal/mol. In data set [2], the Tm was determined as 46 °C.
As for GATCTTAGAAAAGATC ((((((....)))))), the folding enthalpy in data set [1] is -21.6 kcal/mol. Further, in data set [2], the Tm is 36.4 °C.
On to GCGAAGGGAAACTTTCGC (((((.(....).))))), for which the folding enthalpy in data set [1] is -30.2 kcal/mol. The Tm in data set [2] worked out at 51 °C.
Regarding GTGGGACGAAAGTCCAC (((.(((....)))))), the folding enthalpy in data set [1] is -13.2 kcal/mol. In addition, the Tm in data set [2] is 55.9 °C.
The corresponding values for AGGAAGAAATTCCT (((((....))))) are -11.9 kcal/mol and 28.9 °C.
In the case of GATCTCTTTTGAGATC ((((((....)))))), the folding enthalpy in data set [1] was -39.2 kcal/mol. In addition, in data set [2], the Tm was 55 °C.
For GATTCCGAAAGGAAGATC ((((((....)))..))), in data set [1], the folding enthalpy is -22.3 kcal/mol. Moreover, the Tm in data set [2] was determined as 45.4 °C.
On to GGAAAAGGAAACTTTCCC ((.((((....)))).)), for which, in data set [1], the folding enthalpy was -13.1 kcal/mol. Also, the Tm in data set [2] is 27.8 °C.
For the sequence GATCGGCACCCGATC ((((((...)))))), the folding enthalpy in data set [1] was -35.9 kcal/mol. Moreover, the Tm in data set [2] is 55 °C.
With GTTTCCCCGAAAGGGAAC (((..(((....)))))), the folding enthalpy in data set [1] was -13.7 kcal/mol. In addition, the Tm in data set [2] stood at 38.5 °C.
Consider GAGTGCGAAAGCAGACTC ((((((....)))..))), for which the folding enthalpy in data set [1] was -18.2 kcal/mol. Moreover, the Tm in data set [2] stood at 44.4 °C.
The corresponding values for GTGCTGGCGAAAGCCCAC (((..(((....)))))) are -10.3 kcal/mol and 49.3 °C.
As for GATCGTATATACGATC ((((((....)))))), the folding enthalpy in data set [1] is -35.1 kcal/mol. For the same sequence, the Tm in data set [2] stood at 56.6 °C.
On to GTGGAAGGAAACTTTCGC (.(.(((....))).).), for which the folding enthalpy in data set [1] was -20 kcal/mol. Also, the Tm in data set [2] is 30 °C.
Turning to GTCCGCGAAAGCGTGAC ((((((....))).))), the folding enthalpy in data set [1] was -19.8 kcal/mol. Moreover, the Tm in data set [2] was 58 °C.
In the case of GATCTGCTTTCAGATC ((((((....)))))), in data set [1], the folding enthalpy was -40.1 kcal/mol. Also, in data set [2], the Tm is 49.1 °C.
As for GATCCCTACTGGGATC ((((((....)))))), the folding enthalpy in data set [1] was -37.7 kcal/mol. In addition, the Tm in data set [2] is 64.4 °C.
The corresponding values for GATCCCTGGGGGATC ((((((...)))))) are -40.5 kcal/mol and 62.2 °C.
The corresponding values for GATCGTTGTTACGATC ((((((....)))))) are -37.7 kcal/mol and 57.4 °C.
The corresponding values for GGCTACGGAAACACAGCC ((((..(....)..)))) are -23.6 kcal/mol and 35.5 °C.
For the sequence GAGACACCGAAAGGTCTC (((..(((....)))))), the folding enthalpy in data set [1] is -20.4 kcal/mol. For the same sequence, the Tm in data set [2] is 42.2 °C.
GATCGTCATGACGATC ((((((....)))))): the folding enthalpy in data set [1] was -40.3 kcal/mol. For the same sequence, the Tm in data set [2] came out at 61.4 °C.
Regarding GGATCCCGAAAGGGTCC (((.(((....)))))), the folding enthalpy in data set [1] is -27.8 kcal/mol. Besides, in data set [2], the Tm stood at 60.1 °C.
The corresponding values for GACGCAGGAAACTGTGTC (((.(((....))).))) are -39.8 kcal/mol and 52.5 °C.
In the case of GATCTTTATCAAGATC ((((((....)))))), the folding enthalpy in data set [1] is -29.4 kcal/mol. For the same sequence, the Tm in data set [2] turned out to be 39.3 °C.
The corresponding values for CGATCTCGGAAACGATCG (((..(((....)))))) are -20.3 kcal/mol and 36.7 °C.
For the sequence GAACCTGGAAACAGGCTC ((.((((....)))).)), the folding enthalpy in data set [1] was -18.9 kcal/mol. Moreover, the Tm in data set [2] is 40 °C.
Turning to GTACCCGAAAGGGCTTAC ((((((....)))..))), in data set [1], the folding enthalpy is -11.2 kcal/mol. Moreover, the Tm in data set [2] was 27.1 °C.
As for GCTCAGCGAAAGCGGTGC ((.(.((....)).).)), in data set [1], the folding enthalpy is -17.8 kcal/mol. The Tm in data set [2] came out at 55.2 °C.
Consider GGATTCGAAAGAACCTCC ((((((....)))..))), for which the folding enthalpy in data set [1] was -16.7 kcal/mol. For the same sequence, the Tm in data set [2] was found to be 37.8 °C.
